Compound activity (PubChem)
RAM network inh: inhibitors of the yeast RAM network, primary screen, dse1pr::URA3 reporter, 5-FOA selection; actives 1.8% (n = 190,000); AID 868, 2007; inhibition, % at 50 µM; S. cerevisiae dse1pr::URA3 reporter, 5-FOA growth OD615, 2 d; analog-sensitive cbk1-as2 kinase mutant strain;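 active = inhibition above a set limit, 3 SD over mean compound inhibition, cut at about 8.4% in these data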;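 note: 0% = DMSO-only wells with no growth and 100% = 10 µM 1-NA-PP1 full growth; inhibition rescues growth on 5-FOA so higher OD means more RAM inhibition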
ABCG2 block: ABCG2 efflux pump inhibitors, primary screen, multiplex with ABCB1, IgMXP3 cells, flow cytometry; AID 1325, 2008; inhibition, % at 6.6 µM; JC-1 efflux; actives 0.1% (n = 190,000);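 active = inhibition above 80%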;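 note: 0% = DMSO and 100% = nicardipine control wells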
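Times: 10 min at 25 °C | Test system: Two drug-resistant human cell lines, ABCG2 and ABCB1 | Quantity: 3 million cells/mL final, two lines in 1:1 ratio | Signal: Flow cytometry, 530 nm JC-1 signal | Dosing: Compound at 6.6 µM | Controls: Nicardipine and DMSO wells | Reagent: JC-1 as fluorescent efflux pump substrate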
Lmaj promast: Leishmania major promastigote growth inhibition, primary screen; actives 9% (n = 200,000); Leishmania major promastigotes, resazurin fluorescence viability; inhibition, % at 10 µM; AID 1063, 2008; in the data active = inhibition above about 50%;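 note: promastigotes grown with compound for 44 hours at 28 °C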
ABCB1 block: ABCB1 efflux pump inhibitors, primary screen, cell-based, multiplex, flow cytometry, ABCG2 counter-screen; AID 1326, 2008; inhibition, % at 6.6 µM; ATP-dependent translocase ABCB1 (Homo sapiens), P08183; CCRF-Adr cells, JC-1 efflux; actives 0.067% (n = 190,000); in the data active = inhibition above about 40%;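 note: 0% = vehicle and 100% = reference inhibitor; higher value means more JC-1 retained so stronger ABCB1 efflux block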
Target sequence (P08183 whole entry, looked up): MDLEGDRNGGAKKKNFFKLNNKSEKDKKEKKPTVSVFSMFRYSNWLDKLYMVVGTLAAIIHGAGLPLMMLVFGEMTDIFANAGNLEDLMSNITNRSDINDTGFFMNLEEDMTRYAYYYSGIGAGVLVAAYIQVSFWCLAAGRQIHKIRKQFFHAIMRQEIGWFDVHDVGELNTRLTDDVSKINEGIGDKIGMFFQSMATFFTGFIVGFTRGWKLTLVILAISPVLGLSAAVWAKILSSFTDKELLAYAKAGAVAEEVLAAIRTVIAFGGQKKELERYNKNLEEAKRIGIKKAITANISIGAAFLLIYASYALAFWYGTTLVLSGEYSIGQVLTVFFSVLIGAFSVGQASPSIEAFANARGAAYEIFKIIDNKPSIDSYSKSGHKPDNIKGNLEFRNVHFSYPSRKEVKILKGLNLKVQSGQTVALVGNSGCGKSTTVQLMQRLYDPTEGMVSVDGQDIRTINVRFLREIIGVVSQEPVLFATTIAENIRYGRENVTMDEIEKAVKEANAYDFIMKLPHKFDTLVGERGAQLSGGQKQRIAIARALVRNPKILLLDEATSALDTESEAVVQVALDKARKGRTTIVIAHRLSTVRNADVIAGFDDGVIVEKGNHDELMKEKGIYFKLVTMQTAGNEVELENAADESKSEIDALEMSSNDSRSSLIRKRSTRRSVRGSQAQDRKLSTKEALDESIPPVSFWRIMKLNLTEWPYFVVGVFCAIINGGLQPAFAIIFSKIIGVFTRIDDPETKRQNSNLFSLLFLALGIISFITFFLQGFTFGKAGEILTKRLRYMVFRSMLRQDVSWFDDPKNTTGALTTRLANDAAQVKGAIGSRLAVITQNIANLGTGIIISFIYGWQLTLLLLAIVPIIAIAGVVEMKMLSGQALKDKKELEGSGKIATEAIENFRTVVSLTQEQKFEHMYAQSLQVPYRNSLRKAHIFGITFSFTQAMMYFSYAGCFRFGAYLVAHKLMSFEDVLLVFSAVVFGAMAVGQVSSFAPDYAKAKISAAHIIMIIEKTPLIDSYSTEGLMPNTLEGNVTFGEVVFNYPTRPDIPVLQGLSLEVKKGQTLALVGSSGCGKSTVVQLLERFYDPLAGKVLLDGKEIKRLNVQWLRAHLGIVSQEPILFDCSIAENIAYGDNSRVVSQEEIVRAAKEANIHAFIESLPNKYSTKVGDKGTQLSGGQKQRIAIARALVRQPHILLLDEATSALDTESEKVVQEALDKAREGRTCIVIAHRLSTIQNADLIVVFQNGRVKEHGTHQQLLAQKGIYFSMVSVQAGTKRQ
WT yeast gro inh: growth inhibition of WT strain, primary screen, mitochondrial fusion inhibitor project, WT and mutant strains, chemical genetic | mitochondrial fusion phenotypic screen | inhibition, % at 10 µM | actives 2.1% (n = 190,000); in the data active = inhibition above about 58%; tested in S. cerevisiae
Starred values were filed as active, the others as inactive; . = no result shown. Compounds with a hit are over-represented: about 12% of the library has one in this group of screens.

SMILES	RAM network inh	ABCG2 block	Lmaj promast	ABCB1 block	WT yeast gro inh
Cn1c(=O)c2c(SCC(=O)N3CCCc4ccccc43)nc(C3CC3)nc2n(C)c1=O	3	2	61*	2	6
CCCCC(=O)NC(c1cccc([N+](=O)[O-])c1)c1c(OC(C)=O)ccc2ccccc12 (configuration not stated)	2	2	89*	1	38
Cc1nn(Cc2ccccc2)c2sc(C(=O)N3CCN(Cc4ccc5c(c4)OCO5)CC3)cc12	2	9	75*	2	19
O=C(OCC(=O)C12CC3CC(CC(C3)C1)C2)c1cccnc1Cl	0	11	60*	0	15
CC[n+]1c(/C=C/Nc2ccccc2)oc2ccccc21	1	1	96*	0	-2
Cc1cc(C(=O)c2ccccc2)nc2ccccc12	2	1	0	0	.
Cc1nnc(SCC(=O)Nc2cccc(S(=O)(=O)N(C)c3ccccc3)c2)s1	2	5	10	0	-23
COc1ccc(OC)c(Nc2nc(-c3sc(NC(=O)CC(C)C)nc3C)cs2)c1	3	3	81*	1	3
COc1ccc(C(=O)CSc2nnc(CN3CCCC3)n2-c2ccc(F)cc2)c(OC)c1	0	12	80*	1	9
CC(C)OC(=O)/C(=C/c1ccc2c(c1)c1ccccc1n2C)NC(=O)c1ccccc1	6	-3	40	-1	6
CCNC(=S)NNC(=O)c1cc(-c2cccc(C)c2)nc2ccccc12	1	4	95*	0	29
Clc1cc(Cl)c(OCc2nc(-c3ccccn3)no2)cc1Cl	11*	10	-1	-1	10
COc1ccccc1NC(=O)Nc1cc(NC(=O)Nc2ccccc2OC)c(C)nc1C	6	-11	64*	-2	2
Cc1cc(C(=O)CSc2nnc(N)s2)c(C)n1Cc1cccs1	0	11	-3	1	-13
CC(C)(C)C1CCC(C(=O)OCC(=O)c2ccc[nH]2)CC1 (configuration not stated)	1	11	57*	1	50
COc1ccc(C(C[N+](=O)[O-])c2c(C)[nH]c3ccccc23)cc1OC (configuration not stated)	0	2	16	0	-6
Cc1ccc(S(=O)(=O)c2nc(NN(C)C)sc2Cl)cc1	0	4	8	0	20
c1ccc(Cn2ncc3ccccc32)cc1	-1	1	-8	0	-2
CCOC(=O)N1CCN(CC(O)COC(CC)c2ccccc2)CC1 (configuration not stated)	1	19	91*	2	-8
CCCCCCCSc1nnc(-c2ccccc2N)c(=O)[nH]1	2	1	-8	0	79*
COc1ccc(NC(=O)N2CCN(C(=O)C(Cc3ccc(F)cc3)NC(C)=O)CC2)cc1 (configuration not stated)	0	2	-7	0	-9
O=C/C(=C\Nc1ccccn1)c1nc2ccccc2o1	-1	-1	73*	0	-3
O=c1c(Cl)c(Cl)cnn1Cc1nnc(-c2ccc(Cl)cc2)o1	4	0	100*	0	49
Cn1c(NC(=O)/C=C\c2ccccc2)cc(=O)n(C)c1=O	4	3	-6	0	-42
Cc1ccccc1C(=O)c1cccn1CC(=O)NCCC1=CCCCC1	1	4	3	0	27
